pEC50: −log10 of the molar value. Activity calls are given as the source filed them. No cut-off for these calls is given here.

Common to all, as to format: cell-based
In experiment [1] the target is T1, GABA-A receptor; alpha-1/beta-2/gamma-2 (Homo sapiens, UniProt P14867+P18507+P47870).
T1 sequence (P14867 whole entry): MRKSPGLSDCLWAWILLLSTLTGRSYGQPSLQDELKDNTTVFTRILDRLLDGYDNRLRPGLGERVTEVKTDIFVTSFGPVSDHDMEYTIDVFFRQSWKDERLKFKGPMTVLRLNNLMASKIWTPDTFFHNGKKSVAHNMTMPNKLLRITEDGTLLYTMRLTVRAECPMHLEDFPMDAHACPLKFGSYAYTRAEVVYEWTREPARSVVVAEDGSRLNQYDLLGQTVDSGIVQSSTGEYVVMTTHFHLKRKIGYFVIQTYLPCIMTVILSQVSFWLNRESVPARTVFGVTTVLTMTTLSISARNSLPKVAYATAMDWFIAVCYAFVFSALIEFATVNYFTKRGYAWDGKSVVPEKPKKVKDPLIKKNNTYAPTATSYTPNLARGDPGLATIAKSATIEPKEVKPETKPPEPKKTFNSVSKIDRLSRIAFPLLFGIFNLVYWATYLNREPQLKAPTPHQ
T1 sequence (P47870 whole entry): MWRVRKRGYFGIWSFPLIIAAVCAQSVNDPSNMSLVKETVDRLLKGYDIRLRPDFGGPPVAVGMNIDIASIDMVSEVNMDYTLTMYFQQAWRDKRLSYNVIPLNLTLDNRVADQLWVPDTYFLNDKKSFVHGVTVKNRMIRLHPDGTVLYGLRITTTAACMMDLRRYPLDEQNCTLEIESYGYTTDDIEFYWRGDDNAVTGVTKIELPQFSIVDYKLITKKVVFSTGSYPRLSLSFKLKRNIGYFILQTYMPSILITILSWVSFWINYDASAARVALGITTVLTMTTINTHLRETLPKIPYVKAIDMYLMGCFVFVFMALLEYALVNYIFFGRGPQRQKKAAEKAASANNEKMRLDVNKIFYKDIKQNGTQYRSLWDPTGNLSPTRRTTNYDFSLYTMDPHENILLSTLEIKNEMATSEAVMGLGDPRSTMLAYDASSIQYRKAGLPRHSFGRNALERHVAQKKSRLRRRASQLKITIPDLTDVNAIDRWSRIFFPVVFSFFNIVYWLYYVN
T1 sequence (P18507 whole entry): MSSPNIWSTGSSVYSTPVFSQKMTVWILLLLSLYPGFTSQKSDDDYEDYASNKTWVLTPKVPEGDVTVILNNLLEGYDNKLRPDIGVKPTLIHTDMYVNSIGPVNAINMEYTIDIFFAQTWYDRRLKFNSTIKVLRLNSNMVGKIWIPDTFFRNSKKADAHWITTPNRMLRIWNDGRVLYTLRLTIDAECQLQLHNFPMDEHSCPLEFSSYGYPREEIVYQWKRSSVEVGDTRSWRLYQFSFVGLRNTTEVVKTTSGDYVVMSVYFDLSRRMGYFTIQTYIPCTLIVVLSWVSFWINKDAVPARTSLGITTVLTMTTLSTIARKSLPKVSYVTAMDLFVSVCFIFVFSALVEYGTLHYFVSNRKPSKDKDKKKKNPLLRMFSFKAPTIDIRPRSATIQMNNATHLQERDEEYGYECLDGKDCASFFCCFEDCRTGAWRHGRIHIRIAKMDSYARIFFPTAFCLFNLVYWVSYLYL
The experiment in a line: Positive allosteric modulation of GABAA alpha1beta2gamma2 receptor (unknown origin) stably expressed in CHO cells assessed as activation of GABA-induced response in presence of GABA by FLIPR assay.

Experiment [2] addresses T2, GABA-A receptor; alpha-1/beta-2/gamma-2 (Homo sapiens) (UniProt P14867+P47870+P18507). The experiment in a line: Additive positive allosteric modulation of GABAA alpha1beta2gamma2 receptor (unknown origin) stably expressed in CHO cells assessed as activation of GABA-induced response at 0.5 to 8 uM in presence of etazolate by FLIPR assay. The note with it: filed as positive allosteric modulator, dose 0.5-8 µM. An outline of the steps:
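In the FLIPR membrane-potential assay on α1β2γ2-CHO cells, compound at 0.5–8.0 μM was tested with etazolate at a fixed concentration (0.78 μM per the methods). 2 μM GABA was added at 295 s. The fluorescence change at 270–330 s was normalized to 200 μM GABA. Controls were 2 μM GABA, 200 μM GABA and 0.2% DMSO.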

In experiment [3] the target is T2, GABA-A receptor; alpha-1/beta-2/gamma-2 (Homo sapiens). The experiment in a line: Additive positive allosteric modulation of GABAA alpha1beta2gamma2 receptor (unknown origin) stably expressed in CHO cells assessed as activation of GABA-induced response at 0.5 to 4 uM in presence of allopregnanolone by FLIPR assay. The settings on record: filed as positive allosteric modulator, dose 0.5-4 µM, DDE = dose-dependent effect. An outline of the steps: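 The FLIPR membrane-potential assay used α1β2γ2-CHO cells. Compound was tested at 0.5, 1.0, 2.0 and 4.0 μM together with a fixed 0.25 μM allopregnanolone, and 2 μM GABA was added at 295 s. The fluorescence change at 270–330 s was normalized to 200 μM GABA. Plates included 2 μM GABA, 200 μM GABA and 0.2% DMSO controls.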

Experiment [4] shares this target. The experiment in a line: Positive allosteric modulation of GABAA alpha1beta2gamma2 receptor (unknown origin) stably expressed in CHO cells assessed as activation of GABA-induced response at 10 uM in presence of pregnenolone sulfate by FLIPR assay. The note with it: filed as positive allosteric modulator. An outline of the steps:
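Compound was held at 10 μM with pregnenolone sulfate at 0.001–10 μM in the FLIPR membrane-potential assay on α1β2γ2-CHO cells, and 2 μM GABA was added at 295 s. The fluorescence change at 270–330 s was normalized to 200 μM GABA. Controls were 2 μM GABA, 200 μM GABA and 0.2% DMSO.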

Experiment [5] has the same target. The experiment in a line: Positive allosteric modulation of GABAA alpha1beta2gamma2 receptor (unknown origin) stably expressed in CHO cells assessed as activation of GABA-induced response at 5 uM in presence of flumazenil by FLIPR assay. The note with it: filed as positive allosteric modulator. An outline of the steps:
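For the benzodiazepine-site test, α1β2γ2-CHO cells in the FLIPR membrane-potential assay received compound at 5 μM plus flumazenil at 0.001–10 μM, with 2 μM GABA added at 295 s. Activation was the fluorescence change at 270–330 s, normalized to 200 μM GABA. Controls were 2 μM GABA, 200 μM GABA and 0.2% DMSO.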

For experiment [6] the target is unchanged. The experiment in a line: Additive positive allosteric modulation of GABAA alpha1beta2gamma2 receptor (unknown origin) stably expressed in CHO cells assessed as activation of GABA-induced response at 0.5 to 8 uM in presence of diazepam by FLIPR assay. The settings on record: filed as positive allosteric modulator, dose 0.5-8 µM. An outline of the steps:
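α1β2γ2-CHO cells were run in the FLIPR membrane-potential assay. Activation was the fluorescence change at 270–330 s, normalized to 200 μM GABA. Controls were 2 μM GABA, 200 μM GABA and 0.2% DMSO.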

In general, pEC50 refers to −log10 of the EC50, conventionally taken in molar units. As to `O=C(/C=C/C=C/c1ccc2c(c1)OCO2)N1CCCCC1` [PIPERINE], the pEC50 in experiment [1] is 5.24.

With `C=C/C(C)=C/C[C@]1(C)[C@H](C)C[C@H](OC)[C@]23C(=C[C@@H](OC(C)=O)C[C@@H]12)[C@@H](OC(C)=O)O[C@H]3OC(C)=O`, the result in experiment [2], in experiment [4], in experiment [5] and in experiment [6] was Active. Further, in experiment [3], the Activity result is “Dde”. Also, the pEC50 in experiment [1] is 5.85.

As to `C=CCc1ccc(O)c(-c2cc(CC=C)ccc2O)c1` [MAGNOLOL], the pEC50 in experiment [1] is 5.32.

In the case of `C=C/C(C)=C/C[C@]1(C)[C@H](C)C[C@H](OC(C)=O)[C@]23C(=C[C@@H](OC(C)=O)C[C@@H]12)[C@@H](OC(C)=O)O[C@H]3OC(C)=O`, the pEC50 in experiment [1] is 5.34.

Take `CC1=C2[C@H](/C=C(\C)C(=O)O)CC[C@@H](C)[C@H]2CC1` [VALERENIC ACID]: in experiment [1], the pEC50 was 4.90.

Consider `C=C/C(C)=C/C[C@]1(C)[C@H](C)C[C@H](O)[C@]23C(=C[C@@H](OC(C)=O)C[C@@H]12)[C@@H](OC(C)=O)O[C@H]3OC(C)=O`, for which the pEC50 in experiment [1] was 6.30.
